Usually IC50 stands for the concentration that gives 50% inhibition. Higher therefore signals lower potency. A word on the inhibition: it is the share of the control response that was lost under treatment. Low readings indicate a response near the control, high ones a response far below the control.

The source made the active and inactive calls. The calls are words filed in the database; no cut-off is given here.

Data on two compounds can be found in ChEMBL document CHEMBL1146517, “Scleritodermin A, a cytotoxic cyclic peptide from the lithistid sponge Scleritoderma nodosum” (J Nat Prod, 2004).

Test [1] relates to HCT-116. Put plainly: Cytotoxicity against human HCT116 cells after 72 hrs by MTS assay. It counts as functional, cell-based. The following applies: HCT-116, 72 h. The method in brief:
(§1)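 Cells grown in RPMI 1640 with 5 mM HEPES and 10% FBS; HCT116/VM46 is a multidrug-resistant subline of HCT116. Seeded in microtiter plates, compound added 24 h later as serial dilutions, then 72 h at 37 °C. MTS plus phenazine methosulfate added, absorbance read at 492 nm as viable-cell measure; IC50 reported.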

Test [2] relates to HCT-116. Put plainly: Cytotoxicity against VM46-resistant human HCT116 cells overexpressing P-gp after 72 hrs by MTS assay. It counts as functional, cell-based. The settings on record: HCT-116, 72 h. The essentials:
as §1

For test [3], the system named is A2780. Put plainly: Cytotoxicity against human A2780 cells after 72 hrs by MTS assay. It counts as functional, cell-based. The settings on record: A2780, 72 h. The method in brief: as §1
For orientation: Tetrazolium dyes change colour on reduction, which living cells bring about.

Test [4] deals with SK-BR-3. Nature of the test: Cytotoxicity against human SKBR3 cells after 72 hrs by MTS assay. The following applies: SK-BR-3, 72 h. It counts as functional, cell-based. The method in brief:
as §1

Test [5] has as its system HCT-116. Nature of the test: Ratio of IC50 for VM46-resistant human HCT116 cells overexpressing P-gp to IC50 for human HCT116 cells. It counts as functional.
Test [6] has as its system A2780. Put plainly: Induction of apoptosis in human A2780 cells at 1.3 uM after 24 hrs by TUNEL assay. The format is functional. The essentials: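 A2780 cells seeded in six-well plates, treated the next day for 24 h, then collected. Apoptosis scored by TUNEL assay read by flow cytometry, with doublet discrimination gates during acquisition and analysis; apoptosis expressed as fold induction.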

Test [7] has as its system A2780. Put plainly: Cell cycle arrest in human A2780 cells assessed as accumulation at G2/M phase at 1.3 uM after 24 hrs by flow cytometry analysis. The format is functional, cell-based. The method in brief:
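A2780 cells seeded in six-well plates, compound added next day for 24 h. Cells trypsinized, fixed overnight in 80% ethanol at -20 °C, PBS-washed, stained 1 h at RT with propidium iodide (50 µg/mL) and RNase (10 µg/mL). Flow cytometry; G0/G1, S and G2-M fractions calculated from DNA histograms.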

For test [8], the species on record is Bos taurus. Put plainly: Inhibition of GTP-induced calf brain tubulin polymerization at 10 uM. The method in brief: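 Twice-cycled calf brain tubulin in 100 mM MES pH 6.6, 1 mM EGTA, 0.5 mM MgCl2, preincubated with compound. Polymerization started with 500 µM GTP; absorbance at 350 nm read every 36 s in cuvettes held at 37 °C.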

For `CC[C@]1(O)C[C@@H]2CN(CCc3c([nH]c4ccccc34)[C@@](C(=O)OC)(c3cc4c(cc3OC)N(C)[C@H]3[C@@](O)(C(=O)OC)[C@H](OC(C)=O)[C@]5(CC)C=CCN6CC[C@]43[C@@H]65)C2)C1` [VINBLASTINE], the IC50 in test [1] came to 3 nM; in test [2], 135 nM; in test [3] it was 5 nM; in test [4], 72 nM. The “Ratio IC50” value in test [5] stood at 45.
Turning to `CC[C@@H](C)[C@@H]1NC(=O)[C@@H]2CCCN2C(=O)[C@@H](NC(=O)[C@@H]2CCCN2C(=O)[C@@H](COC)NS(=O)(=O)[O-])COC(=O)/C(C)=C\C(C)=C\c2csc(n2)[C@H](Cc2ccc(O)cc2)NC(=O)C1=O.[Na+]` [SCLERITODERMIN A], the IC50 in test [1] was 1900 nM; in test [2], 5600 nM; in test [3], 940 nM; in test [4], 670 nM. Moreover, the “Ratio IC50” value in test [5] came out at 2.9. Besides, in test [6], the “fold change (FC)” value amounted to 5.5. The outcome in test [7] was Active. Also, in test [8], the inhibition was determined as 50%.
